Experimental data taken from ChEMBL document CHEMBL1125894, “Dual-action cephalosporins: cephalosporin 3'-quaternary ammonium quinolones” (1991).
Converted amounts (≈) assume the structure as drawn.

What was measured:
Pseudomonas aeruginosa [1] = test: In vitro antibacterial activity against Pseudomonas aeruginosa 5712; type: functional
In short: (§1)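 Serial 2-fold dilutions in the NCCLS broth microdilution method for aerobic nonfastidious organisms, with an 18-h incubation. The value is reported as the minimum inhibitory concentration (MIC).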

Enterobacter cloacae [2] = test: In vitro antibacterial activity against Enterobacter cloacae 5699; type: functional; in short: as §1
Escherichia coli [3] = test: In vitro antibacterial activity against Escherichia coli 257; type: functional; in short: as §1
Streptococcus pneumoniae [4] = test: In vitro antibacterial activity against Streptococcus pneumoniae 6301; type: functional
In short: (§2)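 Broth macrodilution with serial 2-fold dilutions in cation-supplemented Mueller-Hinton broth containing 10% goat serum. The value is reported as the MIC.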

Streptococcus pyogenes [5] = test: In vitro antibacterial activity against Streptococcus pyogenes 4; type: functional; in short: as §2
Staphylococcus aureus [6] = test: In vitro antibacterial activity against Staphylococcus aureus Smith(MS); type: functional
In short: (§3)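 Staphylococci were tested by the standard agar dilution procedure using serial 2-fold dilutions of agent. The value is reported as the MIC.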

Klebsiella pneumoniae [7] = test: In vitro antibacterial activity against Klebsiella pneumoniae A; type: functional; in short: as §1
Serratia marcescens [8] = test: In vitro antibacterial activity against Serratia marcescens SM; type: functional; in short: as §1
Enterobacter cloacae [9] = test: In vitro antibacterial activity against Enterobacter cloacae P99; type: functional; in short: as §1
Staphylococcus aureus [10] = test: In vitro antibacterial activity against Staphylococcus aureus 95(MR); type: functional; in short: as §3
Citrobacter freundii [11] = test: In vitro antibacterial activity against Citrobacter freundii BS 16; type: functional; in short: as §1
Streptococcus pyogenes [12] = test: In vivo activity in murine against Streptococcus pyogenes 4 infection after sc administration.; type: functional
In short: (§4)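 Mouse protection test in CD1 Swiss albino mice (18–20 g). Mice were infected intraperitoneally with 0.5 mL of a diluted bacterial suspension, then treated within 5 min with one 1.0 mL subcutaneous dose at the dorsal base of the neck. Doses ranged from 0.05 to 250 mg/kg, with six mice per group. ED50 was calculated by the Reed–Muench method.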

Staphylococcus aureus [13] = test: In vivo activity in murine against Staphylococcus aureus 753(MR) infection after sc administration.; type: functional; in short: as §4
Enterobacter cloacae [14] = test: In vivo activity in murine against Enterobacter cloacae 5699 infection after sc administration.; type: functional; in short: as §4
Serratia marcescens [15] = test: In vivo activity in murine against Serratia marcescens SM infection after sc administration.; type: functional; in short: as §4
Staphylococcus aureus [16] = test: In vivo activity in murine against Staphylococcus aureus Smith (MS) infection after sc administration.; type: functional; in short: as §4
Citrobacter freundii [17] = test: In vivo activity in murine against Citrobacter freundii BS#16 infection after sc administration.; type: functional
In short: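 CD1 Swiss albino mice (18–20 g) infected intraperitoneally with 0.5 mL diluted bacterial culture suspension. Single subcutaneous treatment within 5 min, 1.0 mL at dorsal base of neck, serial dilutions spanning 0.05–250 mg/kg. Six mice per treatment and control group. ED50 (50% protective dose) derived by Reed and Muench method.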

Klebsiella pneumoniae [18] = test: In vivo activity in murine against Klebsiella pneumoniae A infection after sc administration.; type: functional; in short: as §4
Streptococcus pneumoniae [19] = test: In vivo activity in murine against Streptococcus pneumoniae 6301 infection after sc administration.; type: functional; in short: as §4
Pseudomonas aeruginosa [20] = test: In vivo activity in murine against Pseudomonas aeruginosa 5712 infection after sc administration.; type: functional; conditions: Pseudomonas aeruginosa, sc; read-out: ED50
In short: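 Mouse protection test in CD1 Swiss albino mice (18–20 g) infected intraperitoneally with 0.5 mL of diluted P. aeruginosa suspension. Mice received 1.0 mL subcutaneously at the neck base within 5 min of infection and a second treatment 3 h after infection. Doses ranged from 0.05 to 250 mg/kg, with six mice per group. ED50 was calculated by the Reed–Muench method.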

Escherichia coli [21] = test: In vivo activity in murine against Escherichia coli 257 infection after sc administration.; type: functional; conditions: Escherichia coli, sc; read-out: ED50; in short: as §4
[22] = biological target: T1, Penicillin-binding protein 1A (Escherichia coli K-12) (UniProt P02918); test: Concentration required for 90% inhibition against 90 kDa penicillin-binding protein 1a binding using [14C]-Pen G as the radioligand.
T1 sequence (whole entry): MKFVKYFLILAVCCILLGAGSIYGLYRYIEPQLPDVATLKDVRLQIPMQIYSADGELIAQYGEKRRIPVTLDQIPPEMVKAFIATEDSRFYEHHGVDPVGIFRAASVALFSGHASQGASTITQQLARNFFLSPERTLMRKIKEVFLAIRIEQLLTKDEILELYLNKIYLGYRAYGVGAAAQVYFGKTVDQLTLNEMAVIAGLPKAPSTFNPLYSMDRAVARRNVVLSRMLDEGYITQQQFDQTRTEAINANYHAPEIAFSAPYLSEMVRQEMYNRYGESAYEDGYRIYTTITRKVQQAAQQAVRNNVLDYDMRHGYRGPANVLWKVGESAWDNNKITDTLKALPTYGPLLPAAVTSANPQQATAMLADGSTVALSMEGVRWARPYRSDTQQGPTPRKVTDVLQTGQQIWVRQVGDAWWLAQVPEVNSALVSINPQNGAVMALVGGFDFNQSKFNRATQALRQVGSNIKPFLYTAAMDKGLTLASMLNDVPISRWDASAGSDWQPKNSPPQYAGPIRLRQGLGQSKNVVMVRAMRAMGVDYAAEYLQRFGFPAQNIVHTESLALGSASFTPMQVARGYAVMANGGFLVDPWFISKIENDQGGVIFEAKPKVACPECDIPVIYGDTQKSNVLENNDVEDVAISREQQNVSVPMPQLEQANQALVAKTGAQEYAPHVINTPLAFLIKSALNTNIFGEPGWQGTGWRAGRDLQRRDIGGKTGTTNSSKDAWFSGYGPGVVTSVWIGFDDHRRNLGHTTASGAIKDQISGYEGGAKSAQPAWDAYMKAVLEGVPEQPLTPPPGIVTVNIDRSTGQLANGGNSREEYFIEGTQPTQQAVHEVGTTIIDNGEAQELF
In short: (§5)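 Solubilized membranes from sonicated E. coli DC-0 were used. PBP binding was measured as inhibition of [14C]penicillin G binding to each PBP.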

Escherichia coli [23] = test: Concentration required for 90% inhibition against 60 kDa penicillin-binding protein 3 binding using [14C]-Pen G as the radioligand.; in short: as §5
[24] = biological target: T2, Penicillin-binding protein 1B (Escherichia coli K-12) (UniProt P02919); test: Concentration required for 90% inhibition against 90 kDa penicillin-binding protein 1b binding using [14C]-Pen G as the radioligand.; in short: as §5
T2 sequence (whole entry): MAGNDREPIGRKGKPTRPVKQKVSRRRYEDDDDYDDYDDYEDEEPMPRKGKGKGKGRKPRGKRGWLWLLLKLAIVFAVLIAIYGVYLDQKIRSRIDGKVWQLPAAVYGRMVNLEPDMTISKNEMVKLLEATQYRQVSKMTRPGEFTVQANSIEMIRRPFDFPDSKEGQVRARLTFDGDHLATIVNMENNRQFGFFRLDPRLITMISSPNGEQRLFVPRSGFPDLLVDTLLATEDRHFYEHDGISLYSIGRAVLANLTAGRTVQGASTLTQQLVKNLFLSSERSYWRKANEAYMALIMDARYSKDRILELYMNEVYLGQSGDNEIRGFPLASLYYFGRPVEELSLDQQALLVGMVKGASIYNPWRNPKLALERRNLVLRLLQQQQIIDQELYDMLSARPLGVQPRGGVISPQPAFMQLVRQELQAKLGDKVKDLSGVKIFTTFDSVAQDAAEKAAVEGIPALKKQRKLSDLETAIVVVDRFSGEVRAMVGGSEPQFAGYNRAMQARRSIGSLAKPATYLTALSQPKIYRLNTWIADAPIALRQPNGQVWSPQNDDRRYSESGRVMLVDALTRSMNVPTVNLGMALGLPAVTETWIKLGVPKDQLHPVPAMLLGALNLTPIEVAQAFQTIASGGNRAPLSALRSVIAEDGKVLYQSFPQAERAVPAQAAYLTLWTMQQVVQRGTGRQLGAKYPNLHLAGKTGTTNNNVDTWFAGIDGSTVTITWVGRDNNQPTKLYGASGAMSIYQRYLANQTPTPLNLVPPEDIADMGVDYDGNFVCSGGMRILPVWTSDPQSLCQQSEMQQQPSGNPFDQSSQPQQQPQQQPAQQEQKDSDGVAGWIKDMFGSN

[25] = biological target: T3, Peptidoglycan D,D-transpeptidase MrdA (Escherichia coli K-12) (UniProt P0AD65); test: Concentration required for 90% inhibition against 66 kDa penicillin-binding protein 2 binding using [14C]-Pen G as the radioligand.; in short: as §5
T3 sequence (whole entry): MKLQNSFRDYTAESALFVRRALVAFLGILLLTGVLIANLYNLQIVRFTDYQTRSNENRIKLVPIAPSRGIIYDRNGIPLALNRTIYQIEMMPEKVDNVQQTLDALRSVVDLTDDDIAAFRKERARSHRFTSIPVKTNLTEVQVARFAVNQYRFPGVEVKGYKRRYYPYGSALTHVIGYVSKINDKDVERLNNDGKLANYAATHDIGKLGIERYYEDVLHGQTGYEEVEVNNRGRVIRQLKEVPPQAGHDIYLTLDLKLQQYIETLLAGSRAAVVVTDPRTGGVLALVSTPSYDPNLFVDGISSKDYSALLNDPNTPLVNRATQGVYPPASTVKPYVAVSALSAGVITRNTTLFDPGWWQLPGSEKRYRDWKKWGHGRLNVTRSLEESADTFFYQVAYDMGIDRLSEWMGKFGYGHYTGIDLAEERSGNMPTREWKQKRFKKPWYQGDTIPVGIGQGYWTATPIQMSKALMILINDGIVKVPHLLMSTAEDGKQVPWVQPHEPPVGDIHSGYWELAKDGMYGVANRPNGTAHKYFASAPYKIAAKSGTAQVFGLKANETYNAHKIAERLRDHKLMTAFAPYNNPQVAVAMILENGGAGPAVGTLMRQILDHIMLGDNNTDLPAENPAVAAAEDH

Escherichia coli [26] = test: Antibacterial activity against Escherichia coli DC-O; type: functional; in short: as §1

MIC (Pseudomonas aeruginosa [1])	MIC (Enterobacter cloacae [2])	MIC (Escherichia coli [3])	MIC (Streptococcus pneumoniae [4])	MIC (Streptococcus pyogenes [5])	MIC (Staphylococcus aureus [6])	MIC (Klebsiella pneumoniae [7])	MIC (Serratia marcescens [8])	MIC (Enterobacter cloacae [9])	MIC (Staphylococcus aureus [10])	MIC (Citrobacter freundii [11])	SMILES	ED50 (Streptococcus pyogenes [12])	ED50 (Serratia marcescens [15])	ED50 (Streptococcus pneumoniae [19])	ED50 (Pseudomonas aeruginosa [20])	ED50 (Escherichia coli [21])	Concentration [22]	Concentration (Escherichia coli [23])	Concentration [24]	Concentration [25]	other results
> 128 µg/mL	64 µg/mL (≈ 122 µM)	32 µg/mL (≈ 61.2 µM)	0.125 µg/mL (≈ 0.239 µM)	0.031 µg/mL (≈ 0.0593 µM)	0.063 µg/mL (≈ 0.121 µM)	32 µg/mL (≈ 61.2 µM)	> 128 µg/mL	> 128 µg/mL	128 µg/mL (≈ 245 µM)	> 128 µg/mL	C[N+]1(CC2=C(C(=O)[O-])N3C(=O)[C@@H](NC(=O)COc4ccccc4)[C@H]3SC2)CCN(c2ccccc2)CC1										
											CC(C)(O/N=C(\C(=O)N[C@@H]1C(=O)N2C(C(=O)[O-])=C(C[n+]3ccccc3)CS[C@H]12)c1csc(N)n1)C(=O)O [CEFTAZIDIME]	12 mg/kg	67 mg/kg	3 mg/kg	217 mg/kg	< 0.5 mg/kg					ED50 (Staphylococcus aureus [13]): 62 mg/kg; ED50 (Enterobacter cloacae [14]): 25 mg/kg; ED50 (Staphylococcus aureus [16]): < 2 mg/kg; ED50 (Citrobacter freundii [17]): 22 mg/kg; ED50 (Klebsiella pneumoniae [18]): < 2 mg/kg
16 µg/mL (≈ 20.9 µM)	0.25 µg/mL (≈ 0.327 µM)	0.063 µg/mL (≈ 0.0824 µM)	< 0.008 µg/mL	< 0.008 µg/mL	1 µg/mL (≈ 1.31 µM)	0.125 µg/mL (≈ 0.163 µM)	0.125 µg/mL (≈ 0.163 µM)	0.125 µg/mL (≈ 0.163 µM)	1 µg/mL (≈ 1.31 µM)	0.25 µg/mL (≈ 0.327 µM)	CO/N=C(\C(=O)N[C@@H]1C(=O)N2C(C(=O)O)=C(COC(=O)c3cn(CCF)c4c(F)c(N5CCN(C)CC5)c(F)cc4c3=O)CS[C@H]12)c1csc(N)n1						0.1 µg/mL	0.1 µg/mL	2 µg/mL	100 µg/mL	MIC (Escherichia coli [26]): 0.12 µg/mL (≈ 0.157 µM)

SMILES	MIC (Pseudomonas aeruginosa [1])	MIC (Enterobacter cloacae [2])	MIC (Escherichia coli [3])	MIC (Streptococcus pneumoniae [4])	MIC (Streptococcus pyogenes [5])	MIC (Staphylococcus aureus [6])	MIC (Klebsiella pneumoniae [7])	MIC (Serratia marcescens [8])	MIC (Enterobacter cloacae [9])	MIC (Staphylococcus aureus [10])	MIC (Citrobacter freundii [11])	ED50 (Streptococcus pyogenes [12])	ED50 (Serratia marcescens [15])	ED50 (Streptococcus pneumoniae [19])	ED50 (Pseudomonas aeruginosa [20])	ED50 (Escherichia coli [21])	Concentration [22]	Concentration (Escherichia coli [23])	Concentration [24]	Concentration [25]	other results
CO/N=C(\C(=O)N[C@@H]1C(=O)N2C(C(=O)O)=C(COC(C)=O)CS[C@H]12)c1csc(N)n1 [CEFOTAXIME]	64 µg/mL (≈ 141 µM)	0.125 µg/mL (≈ 0.274 µM)	0.031 µg/mL (≈ 0.0681 µM)	0.016 µg/mL (≈ 0.0351 µM)	< 0.008 µg/mL	1 µg/mL (≈ 2.2 µM)	0.031 µg/mL (≈ 0.0681 µM)	0.25 µg/mL (≈ 0.549 µM)	64 µg/mL (≈ 141 µM)	128 µg/mL (≈ 281 µM)	128 µg/mL (≈ 281 µM)	7 mg/kg	> 50 mg/kg	90 mg/kg	> 250 mg/kg	0.37 mg/kg	0.1 µg/mL	0.1 µg/mL	0.5 µg/mL	100 µg/mL	MIC (Escherichia coli [26]): 0.06 µg/mL (≈ 0.132 µM)
